Legend:
[1] = system: Plasmodium falciparum; experiment: Antimalarial activity against multidrug-resistant Plasmodium falciparum K1 assessed as inhibition of [3H]-hypoxanthine incorporation; type: functional, organism-based
Summary of the method: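 In vitro culture of the K1 multidrug-resistant P. falciparum strain followed the Trager–Jensen method. Activity was scored by the Desjardins microculture radioisotope technique, reading [3H]-hypoxanthine uptake by the parasites. IC50 was taken as the concentration giving 50% reduction in parasite growth. Dihydroartemisinin served as the reference standard.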

[2] = system: KB; experiment: Cytotoxicity against human KB cells by SRB assay; type: functional, cell-based
[3] = system: NCI-H187; experiment: Cytotoxicity against human NCI-H187 cells by SRB assay; type: functional, cell-based
[4] = system: MCF7; experiment: Cytotoxicity against human MCF7 cells by SRB assay; type: functional, cell-based
[5] = Plasmodium falciparum, K1, read-out: IC50
[6] = Homo sapiens, NCI-H187, read-out: IC50
[7] = Homo sapiens, MCF7, read-out: IC50

Row | SMILES | IC50 [1, 5] [nM] | IC50 [2] [nM] | IC50 [3, 6] [nM] | IC50 [4, 7] [nM] | IC50 ([3]; nci-h187) | IC50 ([4]; mcf7) | IC50 [1]
1 | C[C@H]1[C@@H](O)O[C@@H]2O[C@@]3(C)CC[C@H]4[C@H](C)CC[C@@H]1[C@@]24OO3 [ARTENIMOL] | 4 |  |  |  |  |  | 
2 | COc1cccc2c1C(=O)c1c(O)c3c(c(O)c1C2=O)C[C@@](O)(C(=O)CO)C[C@@H]3O[C@H]1C[C@H](N)[C@H](O)[C@H](C)O1 [DOXORUBICIN] |  | 330 | 110 | 2290 |  |  | 
3 | Cc1c2ccncc2c(C)c2c1[nH]c1ccccc12 [ELLIPTECINE] |  | 1250 | 1820 |  |  |  | 
4 | CCC(C)CC(C)/C=C(C)/C=C/C(=O)[C@H]1C(=O)O[C@@]2(C)C(=O)C=C3C=C([C@H]4C(=O)C=CC[C@@H]4C)OC=C3[C@@H]12 (some centres not stated) [LONGIROSTRERONE C] | 620 | 230 |  |  | Not Active | Not Active | 
5 | CCC(C)CC(C)/C=C(C)/C=C/C(=O)C1=C2C3=COC([C@H]4C(=O)C[C@H](O)C[C@@H]4C)=CC3=CC(=O)[C@@]2(C)OC1=O (some centres not stated) [LONGIROSTRERONE D] |  | 6380 | 18400 | 38200 |  |  | Not Active
6 | CCC(C)CC(C)/C=C(C)/C=C/C(=O)[C@H]1C(=O)O[C@@]2(C)C(=O)C=C3C=C([C@H]4C(=O)C[C@H](O)C[C@@H]4C)OC=C3[C@@H]12 (some centres not stated) [LONGIROSTRERONEA] | 630 | 1040 | 3080 | 240 |  |  | 
7 | CCC(C)CC(C)/C=C(C)/C=C/C(=O)C[C@H]1C2=COC([C@H]3C(=O)C[C@H](O)C[C@@H]3C)=CC2=CC(=O)[C@]1(C)O (some centres not stated) [LONGIROSTRERONEB] | 3730 | 1520 |  |  | Not Active | Not Active | 

Reference: ChEMBL document CHEMBL1938234, “Cytotoxic and antimalarial azaphilones from Chaetomium longirostre” (J Nat Prod, 2011)
